In ChEMBL document CHEMBL1158785, “Polyoxygenated steroids from the gorgonian Isis hippuris” (J Nat Prod, 2005) one finds IC50 data, which are given here for 15 molecules.

SMILES strings stand for the structures. Values after ≈ are worked out from the molar mass of the structure shown.

For assay [1], the system named is MDA-MB-231. The assay can be described thus: Cytotoxicity against human MDA-MB-231 cells after 3 days by MTT assay. It is filed as functional, cell-based. The settings on record: MDA-MB-231, 72 h. A digest of the protocol: (§1)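 Freshly trypsinized cells seeded at 5000-10 000 per well, compounds added from DMSO-diluted stock; 3 days culture. Attached cells then given MTT (0.5 mg/mL, 1 h), formazan dissolved in DMSO, absorbance read at 550 nm. IC50 taken as concentration reducing cell growth by 50%.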

Assay [2] relates to MCF7. The assay can be described thus: Cytotoxicity against human MCF7 cells after 3 days by MTT assay. It is filed as functional, cell-based. The settings on record: MCF7, 72 h. A digest of the protocol:
as §1
In general terms: Formazan colour is commonly taken as a measure of viable cells.

The test system of assay [3] is HepG2. The assay can be described thus: Cytotoxicity against human HepG2 cells after 3 days by MTT assay. It counts as functional, cell-based. The settings on record: HepG2, 72 h. A digest of the protocol: as §1
The nature of assay [4]: Cytotoxicity against human Hep3B cells after 3 days by MTT assay. It is filed as functional, cell-based, Hep 3B2. The settings on record: 72 h. A digest of the protocol:
as §1

Usually IC50 stands for the midpoint of a concentration-inhibition curve. Read a high IC50 as a need for much substance. As to `CC(=O)O[C@@H]1CC[C@@]2(C)[C@@H](CC[C@@H]3[C@@H]2[C@@H](O)C[C@]24C(=O)O[C@]5(C)[C@H]2[C@H](C[C@@H]34)O[C@]52C[C@H](C)C(C)(C)O2)C1`, the IC50 in assay [1], in assay [2] and in assay [3] was over 20 µg/mL throughout.
As to `CC(=O)O[C@@H]1C[C@@]2(C)[C@@H](CC[C@@H]3[C@@H]2[C@@H](O)C[C@@]2(C)[C@H]3C[C@@H]3O[C@@]4(C[C@H](C)C(C)(C)O4)[C@](C)(O)[C@@H]32)C[C@@H]1O`, the IC50 in assay [1] is 0.41 µg/mL (≈ 0.787 µM); in assay [2] it was 0.53 µg/mL (≈ 1.02 µM); in assay [4], 0.1 µg/mL (≈ 0.192 µM); in assay [3], 0.56 µg/mL (≈ 1.08 µM).
On to `C[C@H]1C[C@]2(O[C@H]3C[C@H]4[C@@H]5CC[C@H]6C[C@H](O)[C@H](O)C[C@]6(C)[C@H]5[C@@H](O)C[C@@]45C(=O)O[C@]2(C)[C@@H]35)OC1(C)C`, for which the IC50 in assay [1] was over 30 µg/mL; in assay [2], over 30 µg/mL; in assay [4] it was 23.8 µg/mL (≈ 48.6 µM); in assay [3] it was over 30 µg/mL.
As to `CC(=O)O[C@H]1C[C@@H]2CC[C@@H]3[C@H]([C@@H](O)C[C@]45C(=O)O[C@]6(C)[C@H]4[C@H](C[C@@H]35)O[C@]63C[C@H](C)C(C)(C)O3)[C@@]2(C)C[C@H]1OC(C)=O`, the IC50 was over 20 µg/mL in assay [1], 19.6 µg/mL (≈ 34.1 µM) in assay [2] and over 20 µg/mL in assay [3].
In the case of `C[C@H]1C[C@]2(O[C@H]3C[C@H]4[C@@H]5CC[C@H]6C[C@H](O)[C@H](O)C[C@]6(C)[C@H]5[C@@H](O)C[C@]4(C)[C@H]3[C@@]2(C)O)OC1(C)C`, the IC50 amounted to 0.75 µg/mL (≈ 1.57 µM) in assay [1], 0.59 µg/mL (≈ 1.23 µM) in assay [2], 0.77 µg/mL (≈ 1.61 µM) in assay [4] and 0.62 µg/mL (≈ 1.3 µM) in assay [3].
As to `C[C@H]1C[C@]2(O[C@H]3C[C@H]4[C@@H]5CC[C@H]6C[C@H](O)CC[C@]6(C)[C@H]5[C@@H](O)C[C@@]45C(=O)O[C@]2(C)[C@@H]35)OC1(C)C`, the IC50 in assay [1], in assay [2] and in assay [3] was over 20 µg/mL each time.
Turning to `CC(=O)O[C@@H]1CC[C@@]2(C)[C@@H](CC[C@@H]3[C@@H]2[C@@H]2C[C@]45[C@H](O2)O[C@]2(C)[C@H]4[C@H](C[C@@H]35)O[C@]23C[C@H](C)C(C)(C)O3)C1`, the IC50 in assay [1], in assay [2] and in assay [3] was over 20 µg/mL in each case.
On to `CC(=O)O[C@H]1C[C@@H]2CC[C@@H]3[C@H]([C@@H]4C[C@]56[C@H](O4)O[C@]4(C)[C@H]5[C@H](C[C@@H]36)O[C@]43C[C@H](C)C(C)(C)O3)[C@@]2(C)C[C@H]1OC(C)=O`, for which the IC50 in assay [1], in assay [2] and in assay [3] was over 20 µg/mL each time.
Turning to `CC(=O)O[C@H]1C[C@@H]2CC[C@@H]3[C@H]([C@@H](O)C[C@]45[C@H](O)O[C@]6(C)[C@H]4[C@H](C[C@@H]35)O[C@]63C[C@H](C)C(C)(C)O3)[C@@]2(C)C[C@H]1OC(C)=O`, the IC50 is over 20 µg/mL in assay [1], 11.4 µg/mL (≈ 19.7 µM) in assay [2] and over 20 µg/mL in assay [3].
For `CC(=O)O[C@H]1C[C@@H]2CC[C@@H]3[C@H]([C@@H](O)C[C@@]4(C)[C@H]3C[C@@H]3O[C@]5(C[C@H](C)C(C)(C)O5)[C@](C)(O)[C@@H]34)[C@@]2(C)C[C@H]1O`, the half-maximal inhibitory concentration (IC50) in assay [1] stood at 0.74 µg/mL (≈ 1.42 µM); in assay [2], 2.41 µg/mL (≈ 4.63 µM); in assay [4], 1.46 µg/mL (≈ 2.8 µM); in assay [3], 2.06 µg/mL (≈ 3.96 µM).
The corresponding values for `CC(=O)O[C@H]1C[C@@H]2CC[C@@H]3[C@H]([C@@H](O)C[C@@]4(C)[C@H]3C[C@@H]3O[C@@]5(C[C@H](C)C(C)(C)O5)[C@](C)(O)[C@@H]34)[C@@]2(C)C[C@H]1O` are 0.21 µg/mL (≈ 0.403 µM), 1.07 µg/mL (≈ 2.05 µM), 0.46 µg/mL (≈ 0.883 µM) and 0.72 µg/mL (≈ 1.38 µM).
`CC(=O)O[C@@H]1C[C@@]2(C)[C@@H](CC[C@@H]3[C@@H]2[C@@H](O)C[C@]24C(=O)O[C@]5(C)[C@H]2[C@H](C[C@@H]34)O[C@]52C[C@H](C)C(C)(C)O2)C[C@@H]1O`: the IC50 in assay [1] is over 30 µg/mL; in assay [2], over 30 µg/mL; in assay [4] it was over 30 µg/mL; in assay [3], 27.6 µg/mL (≈ 51.8 µM).
For `CC(=O)O[C@@H]1C[C@@]2(C)[C@@H](CC[C@@H]3[C@@H]2[C@@H](O)C[C@@]2(C)[C@H]3C[C@@H]3O[C@]4(C[C@H](C)C(C)(C)O4)[C@](C)(O)[C@@H]32)C[C@@H]1O` [EPIHIPPURIN 1], the IC50 in assay [1] came out at 2.64 µg/mL (≈ 5.07 µM); in assay [2], 4.54 µg/mL (≈ 8.72 µM); in assay [4], 0.68 µg/mL (≈ 1.31 µM); in assay [3], 4.64 µg/mL (≈ 8.91 µM).
The corresponding values for `C[C@H]1C[C@]2(O[C@H]3C[C@H]4[C@@H]5CC[C@H]6C[C@H](O)CC[C@]6(C)[C@H]5[C@@H](O)C[C@]4(C)[C@H]3[C@@]2(C)O)OC1(C)C` [EPIHIPPURISTANOL] are 0.13 µg/mL (≈ 0.281 µM), 0.2 µg/mL (≈ 0.432 µM), 0.1 µg/mL (≈ 0.216 µM) and 0.08 µg/mL (≈ 0.173 µM).
Take `CC(=O)O[C@@H]1CC[C@@]2(C)[C@@H](CC[C@@H]3[C@@H]2[C@@H](O)C[C@]24[C@H](O)O[C@]5(C)[C@H]2[C@H](C[C@@H]34)O[C@]52C[C@H](C)C(C)(C)O2)C1` [HIPPURISTANOHEMIACETAL]: the IC50 in assay [1] was over 20 µg/mL; in assay [2], 12.7 µg/mL (≈ 24.5 µM); in assay [3] it was over 20 µg/mL.
